Bioassay records (PubChem)
ARFGAP1 inh – inhibitors of rat ARFGAP1 GAP activity, primary screen, biochemical, fluorescence polarization, GDP tracer; ADP-ribosylation factor GTPase-activating protein 1 (Rattus norvegicus), Q62848; Arfgap1-stimulated ARF1 GTP hydrolysis, GDP FP detection; inhibition, % at 16.5 µM; hit rate 0.26% among 360,000;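 active = inhibition above a per-plate limit, mean inhibition of low control wells plus 3 SD, cut at about 25% in these data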
Target sequence (Q62848 1-136 limits assumed): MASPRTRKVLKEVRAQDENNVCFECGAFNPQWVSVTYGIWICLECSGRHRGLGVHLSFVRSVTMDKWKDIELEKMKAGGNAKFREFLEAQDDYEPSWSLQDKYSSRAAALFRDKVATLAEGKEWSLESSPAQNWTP
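Replicates: Single well per compound | Assay system: Truncated rat Arfgap1 GAP domain | Control set: No-Arfgap1 wells (100%) versus DMSO full-reaction wells (0%) | Times: Enzyme reaction 120 min at 25 °C after 20 min preincubation | Reagent: Human ARF1(Δ1-17)-GTP substrate | Measured by: Tracer-displacement fluorescence polarization with EDTA stop, 620/688 nm | Measure: Percent inhibition of Arfgap1-stimulated GTP hydrolysis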
ASAP1 GAP inh – inhibitors of human ASAP1 ArfGAP activity, primary screen, biochemical, fluorescence polarization; Arf-GAP with SH3 domain, ANK repeat and PH domain-containing protein 1 (Homo sapiens), …; ASAP1-stimulated ARF1 GTP hydrolysis, GDP FP detection; inhibition, % at 16.5 µM; hit rate 0.19% among 360,000; AID 624377, 2012; in the data active = inhibition above about 25%
VIM-2 inhibitor – VIM-2 metallo-beta-lactamase inhibitors, primary screen, biochemical, epi-absorbance readout, Pseudomonas aeruginosa enzyme. AID 1527, 2009. inhibition, % at 5.6 µM. purified VIM-2, nitrocefin hydrolysis, epi-absorbance fluorescence. hit rate 0.89% among 290,000;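 active = inhibition above the mean of all tested compounds plus 3 SD, cutoff set per screening run, cut at about 7.5% in these data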;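 also: red hydrolysis product quenches plate fluorescence so inhibitors raise well fluorescence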
PHOSPHO1 inh – PubChem AID 1565; Phosphoethanolamine/phosphocholine phosphatase (Homo sapiens), Q8TCT1; hit rate 1.1% among 290,000; recombinant PHOSPHO1, absorbance phosphatase assay; inhibition, % at 13.3 µM; in the data active = inhibition above about 60%
Target sequence (Q8TCT1 whole entry, looked up): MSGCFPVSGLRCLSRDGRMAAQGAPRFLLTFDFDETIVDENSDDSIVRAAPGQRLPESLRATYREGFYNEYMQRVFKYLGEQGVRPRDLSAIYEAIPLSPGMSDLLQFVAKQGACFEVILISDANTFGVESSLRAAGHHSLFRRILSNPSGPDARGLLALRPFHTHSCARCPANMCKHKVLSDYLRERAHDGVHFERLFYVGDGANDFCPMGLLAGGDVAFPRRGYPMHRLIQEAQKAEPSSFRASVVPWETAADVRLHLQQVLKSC
Calb FLC – C. albicans growth inhibition with fluconazole, primary screen, CaCi-2 strain, Alamar Blue fluorescence; C. albicans CaCi-2 + fluconazole, 48 h; growth inhibition, % (test concentration not listed); AID 1979, 2009; hit rate 0.57% among 300,000;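 active = growth inhibition above about 58% in most replicates, limit read from the data, passing the limit was not always enough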;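 also: all wells also contain fluconazole at 8 µg/ml as a sub-toxic cotreatment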
IMP-1 inh – IMP-1 metallo-beta-lactamase inhibitors, primary screen, biochemical, epi-absorbance readout, Pseudomonas aeruginosa enzyme. purified IMP-1, nitrocefin hydrolysis, epi-absorbance fluorescence. hit rate 0.45% among 290,000. inhibition, % at 5.6 µM. metallo-beta-lactamase IMP-1 (Pseudomonas aeruginosa);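 active = inhibition above the mean plus 3 SD of all compounds in the same screening run, cut at about 4.5% in these data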
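Assay system: purified recombinant IMP-1 beta-lactamase. Input: IMP-1 0.2 nM before substrate addition. Buffer or medium: Zinc- and detergent-supplemented HEPES buffer, pH 7.1. Schedule: 25 °C, 15 min preincubation, 25 min reaction. Signal: Epi-absorbance fluorescence, 480 nm excitation, 530 nm emission. Evaluation: percent inhibition from optical density relative to buffer-blank wells.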
Numbers stand for hits; . = inactive; ? = inconclusive; / = no result shown. Compounds with a hit are over-represented: about 2.6% of the library has one in this group of screens.

SMILES	ARFGAP1 inh	ASAP1 GAP inh	VIM-2 inhibitor	PHOSPHO1 inh	Calb FLC	IMP-1 inh
COc1cc(/C=C/C(=O)CC(=O)/C=C/c2ccc(O)c(OC)c2)ccc1O	.	.	.	.	/	18
CCCCC(=O)NC(c1ccc(Cl)cc1Cl)c1ccc2cccnc2c1O (stereo unspecified)	.	.	.	.	96	.
COc1cccc(/C=N/NC(=O)c2c(C)nc3ccc(Cl)cn23)c1O	.	.	.	.	104	.
CCOC(=O)C1CCN(S(=O)(=O)c2cccc(-c3cn4cc(Cl)ccc4n3)c2)CC1	.	.	.	97	.	.
CC(=O)N1CCN(c2ccc(N3CCN(C(C)=O)[C@@H](C)C3)c(C)c2)[C@H](C)C1	.	.	/	/	/	/
COCCCNC(=O)C[C@H]1C[C@@]2(C(=O)OC)C(=C[C@H](C(C)C)O[C@@H]2C2CC2)N(Cc2ccccc2)C1=O	.	.	/	/	/	/
O=C1c2ccccc2C(=O)N1CCCCN(C(=O)c1cc([N+](=O)[O-])cc([N+](=O)[O-])c1)c1ccc(Cl)cc1	.	.	.	.	.	.
COc1cccc(NC(=O)COc2ccc3c(c2)CCC3)c1	.	.	.	.	100.5	.
CCOC(=O)N1CCN(S(=O)(=O)c2ccc(C(=O)N(CCCN(C)C)c3nc4ccc(Cl)cc4s3)cc2)CC1	.	.	.	63	.	.
COc1cccc(CNC(=O)[C@@H]2CCCN2C(=O)[C@H]2CCCCN2C(=O)c2cccc(Cl)c2)c1	.	.	/	/	/	/
Cn1ccnc1SCC(=O)c1ccc(Br)cc1	.	.	.	61	?	.
COC(=O)Nc1sc2c(c1C(N)=O)CCCCCC2	.	.	.	69	.	.
COC(=O)C1=C(C)N(Cc2ccccc2C(F)(F)F)C(=NCc2ccc3c(c2)OCO3)NC1CCc1ccccc1 (stereo unspecified)	.	.	/	/	/	/
CCS(=O)(=O)c1ccc(O)c(NC(=O)COc2ccc(OC)cc2)c1	.	.	.	.	.	.
Cc1ccc(C(=O)NCCN(C)C)cc1C	.	.	.	.	.	5.4
CC(=O)OCC(=O)[C@@]1(O)[C@H](C)C[C@H]2[C@@H]3CCC4=CC(=O)C=C[C@]4(C)[C@@]3(F)[C@@H](O)C[C@@]21C	.	.	.	.	/	.
COC(=O)C1=C(C)N(Cc2cccc(C(F)(F)F)c2)C(=NCc2cc(OC)c(OC)c(OC)c2)NC1c1ccc(F)cc1 (stereo unspecified)	.	.	/	/	/	/
Cc1ccc(NC(=O)CCC(=O)NNC(=O)COc2ccc([N+](=O)[O-])cc2)cc1C	.	.	.	.	.	.
CCn1ccnc1CN(C)Cc1nc(-c2cccc(Cl)c2)no1	.	.	.	.	.	.
CC(=O)Nc1ccc(S(=O)(=O)NCCc2cc3ccc(C)c(C)c3[nH]c2=O)cc1	.	.	.	63	.	.
C=CCn1c(-c2ccc(Cl)cc2)c[nH]c1=S	.	.	.	94	.	.
C=CCn1c(CSc2nc3ccccc3s2)n[nH]c1=S	.	.	.	105.9	.	.
Cn1nccc1C(=O)NC(=S)Nc1sc2c(c1C#N)CCCCC2	.	.	.	68	.	.
C[C@H]1CN([C@@H](C)CO)C(=O)c2c(c3ccccc3n2C)-c2ccccc2CO[C@H]1CN(C)C(=O)Nc1cccc(F)c1	.	.	/	/	/	/
COc1cc(OC)cc(-c2nnc(Nc3nc4c(F)cccc4s3)o2)c1	.	.	.	.	115	.
SMILES	ARFGAP1 inh	ASAP1 GAP inh	VIM-2 inhibitor	PHOSPHO1 inh	Calb FLC	IMP-1 inh
CCOC(=O)C1CCN(S(=O)(=O)c2cccc(-c3cn4ccccc4n3)c2)CC1	.	.	.	84	.	.
CCOC(=O)/C(=C\c1ccc([N+](=O)[O-])o1)NC(=O)c1ccccc1	/	/	.	.	.	.
Cc1ccc(NC(=O)CN(C)C(=O)c2ccc(-n3cncn3)c([N+](=O)[O-])c2)cc1	.	.	/	/	.	/
CC(=O)N(C)c1ccc(NC(=O)Nc2ccccc2C)cc1	.	.	.	.	.	.
Cn1c(=O)c2c(nc(CCc3ccccc3)n2C)n(C)c1=O	.	.	/	/	/	/
CC1OC(CC(=O)O)CC2=C1C(=O)c1c(O)cccc1C2=O (stereo unspecified)	.	47	/	/	/	/
CCc1nc2c(OCCC3CCCCC3)cccn2c1N(C=O)Cc1ccc(OC)cc1	.	.	/	/	/	/
CCCCNC(=O)CNC(=O)c1nn(-c2ccc(OC)cc2OC)c(=O)c2ccccc12	.	.	.	.	.	.
CCN=C1NC(c2ccc(F)cc2)C(C(=O)OC)=C(C)N1Cc1ccccc1C(F)(F)F (stereo unspecified)	.	.	/	/	/	/
CCCCC(=O)NC(c1cccs1)c1cc(Cl)c2cccnc2c1O (stereo unspecified)	.	.	.	.	?	.
CCOC(=O)c1sc2nc3n(c(=O)c2c1C)CCC(C)CC3 (stereo unspecified)	.	.	.	78	.	.
